In publication PMC4744243 (Oncogene, 2015):
Read-outs that look alike come from different tables or passages of the source.

Columns and labels:
[1] = system: K-P (KARPAS422-parental cells); assay type: cell-based; conditions: 10 μM for 6 days
[2] = system: K-R2- and K-R10-derived cell clones; assay type: cell-based; conditions: four K-R2- and K-R10-derived clones; 6-day
[3] = system: H3K4, K9, K36 and K79 methylation; assay: Western blot and histone profiling of other H3 methylation marks; assay type: cell-based; conditions: 2 or 10 µM, 3 days
Summary of the method: (§1)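 Karpas422 parental cells were grown in RPMI-1640 with 10% FBS at 37 °C and 5% CO2. Histones were extracted from pellets of 5 × 10^6 cells with a histone purification kit. Free lysines were blocked by derivatization, and methylated H3 peptides were then analysed by high-resolution mass spectrometry.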

[4] = system: K-P (KARPAS422-parental cells); conditions: 6-day, compared with EI1
[5] = system: tumor xenograft; conditions: high-dose treatment; after cessation of the dosing; cited from earlier work
[6] = system: WSU-DLCL2 xenograft; conditions: high-dose; 28-day treatment cycle; cited from earlier work
[7] = molecular target: PRC2^WT (Homo sapiens, UniProt Q15910); assay type: biochemical; conditions: read-out: IC50 WT, [SAM] 1 µM
Sequence of PRC2^WT (Q15910 whole entry): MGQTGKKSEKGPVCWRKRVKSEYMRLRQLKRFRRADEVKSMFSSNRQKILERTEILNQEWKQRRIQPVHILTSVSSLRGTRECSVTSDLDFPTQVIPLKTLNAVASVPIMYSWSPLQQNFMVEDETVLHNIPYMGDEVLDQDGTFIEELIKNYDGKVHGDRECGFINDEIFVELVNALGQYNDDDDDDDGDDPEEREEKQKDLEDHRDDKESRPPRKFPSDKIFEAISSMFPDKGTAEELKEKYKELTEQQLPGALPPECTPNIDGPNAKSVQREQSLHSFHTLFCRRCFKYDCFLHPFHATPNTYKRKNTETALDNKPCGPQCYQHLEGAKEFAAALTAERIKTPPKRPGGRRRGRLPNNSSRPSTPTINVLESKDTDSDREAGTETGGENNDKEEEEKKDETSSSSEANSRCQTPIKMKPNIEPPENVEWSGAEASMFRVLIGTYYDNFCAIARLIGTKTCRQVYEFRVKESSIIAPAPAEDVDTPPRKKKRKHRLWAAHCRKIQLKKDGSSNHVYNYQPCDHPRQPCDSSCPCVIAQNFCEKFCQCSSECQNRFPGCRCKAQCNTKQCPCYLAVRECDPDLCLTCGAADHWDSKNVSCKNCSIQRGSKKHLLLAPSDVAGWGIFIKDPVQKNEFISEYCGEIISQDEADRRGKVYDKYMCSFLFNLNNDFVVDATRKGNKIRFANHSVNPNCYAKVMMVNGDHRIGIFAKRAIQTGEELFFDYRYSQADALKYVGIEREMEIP
Sequence of PRC2^WT (O75530 whole entry partner): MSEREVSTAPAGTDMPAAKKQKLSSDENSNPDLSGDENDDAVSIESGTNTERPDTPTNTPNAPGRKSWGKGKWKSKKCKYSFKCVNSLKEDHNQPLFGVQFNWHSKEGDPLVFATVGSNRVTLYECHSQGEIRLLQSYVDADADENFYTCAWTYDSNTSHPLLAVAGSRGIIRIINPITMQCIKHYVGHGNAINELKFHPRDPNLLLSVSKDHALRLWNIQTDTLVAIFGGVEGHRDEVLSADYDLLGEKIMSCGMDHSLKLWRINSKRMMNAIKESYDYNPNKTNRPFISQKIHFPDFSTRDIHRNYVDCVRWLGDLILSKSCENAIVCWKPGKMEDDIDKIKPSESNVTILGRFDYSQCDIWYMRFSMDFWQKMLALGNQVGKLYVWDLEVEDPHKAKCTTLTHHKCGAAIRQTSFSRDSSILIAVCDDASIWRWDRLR
Sequence of PRC2^WT (Q15022 whole entry partner): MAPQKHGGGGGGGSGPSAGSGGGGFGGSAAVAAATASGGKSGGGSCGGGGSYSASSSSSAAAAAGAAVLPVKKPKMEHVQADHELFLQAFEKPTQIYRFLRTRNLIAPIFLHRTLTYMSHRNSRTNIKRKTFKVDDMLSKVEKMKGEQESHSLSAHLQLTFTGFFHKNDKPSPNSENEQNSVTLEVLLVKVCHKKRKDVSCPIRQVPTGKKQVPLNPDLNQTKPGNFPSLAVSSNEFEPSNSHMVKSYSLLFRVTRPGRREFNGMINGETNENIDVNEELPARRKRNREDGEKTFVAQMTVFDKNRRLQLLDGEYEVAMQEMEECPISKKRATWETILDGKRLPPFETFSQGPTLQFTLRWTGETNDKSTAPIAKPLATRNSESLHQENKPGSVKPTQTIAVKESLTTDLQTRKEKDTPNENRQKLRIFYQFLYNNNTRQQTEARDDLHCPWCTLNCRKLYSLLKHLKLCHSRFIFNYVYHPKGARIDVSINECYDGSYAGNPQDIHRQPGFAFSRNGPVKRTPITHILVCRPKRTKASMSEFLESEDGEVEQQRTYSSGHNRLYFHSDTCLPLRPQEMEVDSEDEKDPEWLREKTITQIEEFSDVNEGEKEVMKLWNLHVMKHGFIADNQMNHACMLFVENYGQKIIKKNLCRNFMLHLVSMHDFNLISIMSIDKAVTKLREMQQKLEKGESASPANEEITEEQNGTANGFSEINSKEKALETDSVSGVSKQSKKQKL

[8] = molecular target: PRC2^Y111L (Homo sapiens, UniProt Q15910, Y111L); assay type: biochemical; conditions: for IC50: read-out: IC50 Y111L, [SAM] 1 µM; for IC50 Y111L: [SAM] 20 μM
Sequence of PRC2^Y111L (Q15910 whole entry Y111L): as the sequence (Q15910 whole entry) above, with Y111L counted along it
Sequence of PRC2^Y111L (O75530 whole entry partner): as the sequence (O75530 whole entry partner) above
Sequence of PRC2^Y111L (Q15022 whole entry partner): as the sequence (Q15022 whole entry partner) above

[9] = molecular target: PRC2^Y641N/Y661D (Homo sapiens, UniProt Q15910, Y641N/Y661D); assay type: biochemical; conditions: for IC50: read-out: IC50 Y641N/Y6661D, [SAM] 20 μM
Sequence of PRC2^Y641N/Y661D (Q15910 whole entry Y641N/Y661D): as the sequence (Q15910 whole entry) above, with Y641N, Y661D counted along it
Sequence of PRC2^Y641N/Y661D (O75530 whole entry partner): as the sequence (O75530 whole entry partner) above
Sequence of PRC2^Y641N/Y661D (Q15022 whole entry partner): as the sequence (Q15022 whole entry partner) above

[10] = system: H3K27Me3 peptides in K-P cells; assay: Histone tail profiling by mass spectrometry; assay type: cell-based; conditions: 2 or 10 µM, 3 days, vs DMSO control
Summary of the method: as §1

[11] = system: H3K27Me2 and Me3 in K-P cells; assay: Western blot of H3K27 methylation; assay type: cell-based; conditions: K-P cells treated with increasing doses
[12] = system: EZH2 WT; conditions: read-out: half-maximal inhibition (IC50); cited from earlier work
[13] = system: EZH2 Y641 mutant; conditions: read-out: half-maximal inhibition (IC50); cited from earlier work

IC50 ([7]; substrate H3K27Me0 peptide)	IC50 ([7]; substrate H3K27Me1 peptide)	IC50 ([8]; substrate H3K27Me0 peptide)	IC50 ([8]; substrate H3K27Me1 peptide)	IC50 Y111L ([8]; substrate H3K27Me0 peptide)	IC50 Y111L ([8]; substrate H3K27Me1 peptide)	IC50 against PRC2^Y641N/Y661D, fold weaker compared with PRC2^Y641N ([9]; 1 μM SAM, both H3K27Me1 and Me2 substrates)	IC50 ([9]; substrate H3K27Me1 peptide)	IC50 ([9]; substrate H3K27Me2 peptide)	SMILES	reduction of BrdU incorporation compared with DMSO control [1]	growth inhibition in cell proliferation assay [2]	decrease in H3K4, K9, K36 and K79 methylation [3]	growth arrest (growth inhibition) in proliferation assay [4]	anti-tumor effect in tumor xenograft studies [5]	anti-tumor effect in WSU-DLCL2 xenograft model [6]	decrease of K27Me3 methylated peptides [10]	H3K27Me2 and Me3 levels (western blot) [11]	IC50 [12]	IC50 [13]
–	–	–	–	–	–	–	–	–	CCN(c1cc(-c2ccc(CN3CCOCC3)cc2)cc(C(=O)NCc2c(C)cc(C)[nH]c2=O)c1C)C1CCOCC1 [EPZ-6438, reference compound]	> 90%	refractory	no noticeable decrease	more potent in inducing growth arrest	complete tumor regression without tumor regrowth	partial tumor regression	–	–	–	–
20 nM	9 nM	3100 nM	4200 nM	inactive	inactive	> 300 fold	> 25000 nM	> 25000 nM	CCC(CC)n1ccc2c(C(=O)NCc3c(C)cc(C)[nH]c3=O)cc(C#N)cc21 [EI1]	> 90%	refractory	no noticeable decrease	–	–	–	> 2 fold	both H3K27Me2 and Me3 levels decreased	10 to 20 nM	10 to 20 nM
